A short description of experiment [1]: Binding affinity to HIV-1NL4-3 15N-labeled C-terminal domain CA-SP1-NC at L231 residue cleavage site of Gag-Pol protein harboring W184A/M185A mutant expressed in Escherichia coli by 1H-15N SOFAST-HMQC spectroscopic analysis. Details: species or system Human immunodeficiency virus 1. Summed up: (§1)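 300 μM 15N-labelled CA-CTD(W184A/M185A)-SP1-NC in acetate buffer (25 mM Na acetate pH 6.5, 25 mM NaCl, 0.1 mM ZnCl2, 0.1 mM 2-mercaptoethanol, 10% D2O), 303 K, 600 MHz with cryoprobe. Ligand added from ~60 mM DMSO-d6 stock; reference 1H-15N SOFAST-HMQC recorded first. Per-residue Kd from non-linear fit of chemical shift perturbation vs ligand concentration, one-site model plus linear non-specific term.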

Experiment [2] concerns Human immunodeficiency virus 1. Description: Binding affinity to HIV-1NL4-3 15N-labeled C-terminal domain CA-SP1-NC cleavage site of Gag-Pol protein harboring W184A/M185A mutant expressed in Escherichia coli assessed as HetNOE value at SP1 T239 residues by NMR analysis (reference value: -0.324No_unit).
Experiment [3] is described as follows: Binding affinity to HIV-1NL4-3 15N-labeled C-terminal domain CA-SP1-NC at V221 residue cleavage site of Gag-Pol protein harboring W184A/M185A mutant expressed in Escherichia coli by 1H-15N SOFAST-HMQC spectroscopic analysis. Details: species or system Human immunodeficiency virus 1. Summed up:
as §1

The nature of experiment [4]: Binding affinity to HIV-1NL4-3 15N-labeled C-terminal domain CA-SP1-NC at M235 residue cleavage site of Gag-Pol protein harboring W184A/M185A mutant expressed in Escherichia coli by 1H-15N SOFAST-HMQC spectroscopic analysis. Details: species or system Human immunodeficiency virus 1. Summed up: as §1
A short description of experiment [5]: Binding affinity to HIV-1NL4-3 15N-labeled C-terminal domain CA-SP1-NC at Q237 residue cleavage site of Gag-Pol protein harboring W184A/M185A mutant expressed in Escherichia coli by 1H-15N SOFAST-HMQC spectroscopic analysis. Details: species or system Human immunodeficiency virus 1. Summed up: as §1
Experiment [6] in a line: Binding affinity to HIV-1NL4-3 15N-labeled C-terminal domain CA-SP1-NC at T239 residue cleavage site of Gag-Pol protein harboring W184A/M185A mutant expressed in Escherichia coli by 1H-15N SOFAST-HMQC spectroscopic analysis. Details: species or system Human immunodeficiency virus 1. Summed up:
as §1

For experiment [7], the system named is Human immunodeficiency virus 1. Description: Binding affinity to HIV-1NL4-3 15N-labeled C-terminal domain CA-SP1-NC cleavage site of Gag-Pol protein harboring W184A/M185A mutant expressed in Escherichia coli assessed as change in resonances at CA 220/225 to 229 and Nc 248 to 253/ 256 residues by 1H-15N SOFAST-HMQC spectroscopic analysis. Summed up: (§2)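 1H-15N SOFAST-HMQC of 300 μM 15N-labelled CA-CTD(W184A/M185A)-SP1-NC, without and with ligand. Buffer: 25 mM Na acetate pH 6.5, 25 mM NaCl, 0.1 mM ZnCl2, 0.1 mM 2-mercaptoethanol, 10% D2O. Recorded at 303 K, 600 MHz, cryoprobe. Ligand from ~60 mM DMSO-d6 stock. Control sample held protein plus the same DMSO-d6 amount.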

For experiment [8], the system named is Human immunodeficiency virus 1. Description: Binding affinity to HIV-1NL4-3 15N-labeled C-terminal domain CA-SP1-NC cleavage site of Gag-Pol protein harboring W184A/M185A mutant expressed in Escherichia coli assessed as change in peak intensity at CA 225 to 229/NC 248 to 251 residues by NMR analysis.
The test system of experiment [9] is Human immunodeficiency virus 1. In words: Binding affinity to HIV-1NL4-3 15N-labeled C-terminal domain CA-SP1-NC cleavage site of Gag-Pol protein harboring W184A/M185A mutant expressed in Escherichia coli assessed as change in peak intensity at CA 218 to NC 257 residues by 1H-15N SOFAST-HMQC spectroscopic analysis. Summed up:
as §2

A short description of experiment [10]: Binding affinity to HIV-1NL4-3 15N-labeled C-terminal domain CA-SP1-NC at S236 residue cleavage site of Gag-Pol protein harboring W184A/M185A mutant expressed in Escherichia coli by 1H-15N SOFAST-HMQC spectroscopic analysis. The arrangement: species or system Human immunodeficiency virus 1. Summed up: as §1
The test system of experiment [11] is Human immunodeficiency virus 1. Description: Binding affinity to HIV-1NL4-3 15N-labeled C-terminal domain CA-SP1-NC cleavage site of Gag-Pol protein harboring W184A/M185A mutant expressed in Escherichia coli assessed as formation of QVT motif at SP1 232 to 239 residues by NMR analysis.
The nature of experiment [12]: Binding affinity to HIV-1NL4-3 15N-labeled C-terminal domain CA-SP1-NC at A232 residue cleavage site of Gag-Pol protein harboring W184A/M185A mutant expressed in Escherichia coli by 1H-15N SOFAST-HMQC spectroscopic analysis. Details: species or system Human immunodeficiency virus 1. Summed up: as §1
Experiment [13] is described as follows: Binding affinity to HIV-1NL4-3 15N-labeled C-terminal domain CA-SP1-NC at E233 residue cleavage site of Gag-Pol protein harboring W184A/M185A mutant expressed in Escherichia coli by 1H-15N SOFAST-HMQC spectroscopic analysis. Details: species or system Human immunodeficiency virus 1. Summed up: as §1
The nature of experiment [14]: Binding affinity to HIV-1NL4-3 15N-labeled C-terminal domain CA-SP1-NC at V238 residue cleavage site of Gag-Pol protein harboring W184A/M185A mutant expressed in Escherichia coli by 1H-15N SOFAST-HMQC spectroscopic analysis. The arrangement: species or system Human immunodeficiency virus 1. Summed up: as §1
A short description of experiment [15]: Binding affinity to HIV-1NL4-3 15N-labeled C-terminal domain CA-SP1-NC at T257 residue cleavage site of Gag-Pol protein harboring W184A/M185A mutant expressed in Escherichia coli by 1H-15N SOFAST-HMQC spectroscopic analysis. Details: species or system Human immunodeficiency virus 1. Summed up: as §1
Experiment [16] deals with Human immunodeficiency virus 1. Description: Binding affinity to HIV-1NL4-3 15N-labeled C-terminal domain CA-SP1-NC cleavage site of Gag-Pol protein harboring W184A/M185A mutant expressed in Escherichia coli assessed as change in chemical shift perturbation at CA 218 to NC 257 residues by 1H-15N SOFAST-HMQC spectroscopic analysis. Summed up: as §2

Active and inactive are the calls of the source. The calls are words filed in the database; no cut-off is given here.

As for `C=C(C)[C@@H]1CC[C@]2(C(=O)NCCN)CC[C@]3(C)[C@@H](CC[C@@H]4[C@@]5(C)CC[C@H](OC(=O)CC(C)(C)C(=O)O)C(C)(C)[C@@H]5CC[C@]43C)[C@@H]12`, the Kd in [1] amounted to 678 µM; in experiment [3], 670 µM; in experiment [4], 235 µM; in experiment [5] it was 154 µM; in [6], 52.5 µM; in experiment [10] it was 180 µM. For the same molecule, the Kd in experiment [12] is 692 µM; in experiment [13], 237 µM; in experiment [14], 204 µM; in experiment [15], 308 µM. Moreover, in experiment [2], the Activity was -0.164. Moreover, the outcome in experiment [7], in experiment [8], in [9], in experiment [11] and in experiment [16] was Active.

These data come from ChEMBL document CHEMBL4706526, “The HIV-1 maturation inhibitor, EP39, interferes with the dynamic helix-coil equilibrium of the CA-SP1 junction of Gag” (Eur J Med Chem, 2020).
